The term inhibition denotes the relative decrease from the control value, in per cent. A word on the Papp: it is a coefficient for how fast a substance crosses the barrier. One may read the pIC50 as the IC50 on a negative log10 scale, so that one unit is a factor of ten. Broadly, the Tmax is the time at which the peak concentration occurs.

Each structure is given as a SMILES string. pIC50: −log10 of the molar value. Active and inactive are the calls of the source.

Here are results for 1 compound from ChEMBL document CHEMBL4400543, “Identification and Characterization of AES-135, a Hydroxamic Acid-Based HDAC Inhibitor That Prolongs Survival in an Orthotopic Mouse Model of Pancreatic Cancer” (J Med Chem, 2019).

For series [1], the target named is Histone deacetylase 1 (Homo sapiens) (UniProt Q13547). Kind of series: Inhibition of recombinant human HDAC1 expressed in SF9 baculoviral system at 10 uM using FAM-labeled acetylated peptide as substrate by EMSA relative to control. The method, boiled down:
(§1)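 Full-length recombinant human HDACs from an Sf9 baculovirus system. Single-point screen at 10 μM by microfluidic mobility-shift assay with FAM-labeled acetylated peptide substrate. Buffer: 100 mM HEPES pH 7.5, 25 mM KCl, 0.1% BSA, 0.01% Triton X-100, 1% DMSO. % inhibition from product/(substrate + product) against no-inhibitor and no-enzyme controls.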

In the next series the target is Histone deacetylase 3 (Homo sapiens, UniProt O15379). Kind of series: Inhibition of recombinant human HDAC3 expressed in SF9 baculoviral system at 10 uM using FAM-labeled acetylated peptide as substrate by EMSA relative to control. The method, boiled down: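 Single-point screen at 10 μM compound, using full-length recombinant human enzyme expressed in Sf9 cells. Buffer was HEPES pH 7.5 with KCl, BSA and Triton X-100, and 1% DMSO. Final enzyme was 0.5 nM for HDAC3, 60 nM for HDAC6 and 5.0 nM for HDAC8, with 1 μM FAM-acetylated peptide. Percent inhibition was derived from the product sum ratio relative to DMSO-only (0%) and no-enzyme (100%) controls.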
(In general: A gel shift assay detects complexes by their altered migration in electrophoresis.)

The target of series [2] is Histone deacetylase 11 (Homo sapiens) (UniProt Q96DB2). Kind of series: Inhibition of recombinant human HDAC11 expressed in SF9 baculoviral system at 10 uM using FAM-labeled acetylated peptide as substrate by EMSA relative to control. The method, boiled down: as §1
A further series concerns MOLM-13. As to the kind of experiment: Cytotoxicity against human MOLM13 cells at 50 uM after 72 hrs by CellTiter-Blue assay. The class given is functional, cell-based. Summed up:
(§2)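 Cells in 10% FBS medium, 10 000 cells/well, treated 24 h after plating. Twofold dilution series from a 50.0 μM top dose to 0.097656 μM, in triplicate, 0.5% DMSO vehicle. 72 h at 37 °C, 5% CO2. CellTiter-Blue for 1–4 h, fluorescence 560/590 nm. IC50 by nonlinear regression.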
(Resazurin is reduced to fluorescent resorufin, in cell work by metabolically active cells.)

For another series, the species on record is Homo sapiens. As to the kind of experiment: Cytotoxicity against human D425 cells at 39 nM after 72 hrs by Presto Blue assay. The class given is functional, cell-based. Summed up:
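D425 and D458 medulloblastoma cells in DMEM high glucose with 20% FBS, seeded at 1000 cells/well in medium with 1% FBS. Twofold dilutions from 20 μM down to 39 nM. Exposed 3 days at 37 °C. Presto Blue added about 4 h before fluorescence read (540–570 nm). IC50 from % viability versus log concentration.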

Series [3] is described as follows: Cytotoxicity against human MRC9 cells at 50 uM after 72 hrs by CellTiter-Blue assay. It counts as cell-based. The method, boiled down:
as §2

A short description of series [4]: Intrinsic clearance in ICR/CD1 mouse hepatocytes assessed per million cells at 1 uM up to 120 mins by LC-MS/MS analysis. The class given is ADME, cell-based, Hepatocyte. The conditions noted are these: 2 h.
Series [5] is described as follows: Half life in ICR/CD1 mouse hepatocytes at 1 uM up to 120 mins by LC-MS/MS analysis. It counts as ADME, cell-based, Hepatocyte. The following applies: 2 h.
Series [6] is described as follows: Apparent permeability across basolateral to apical side in human Caco2 cells at 5 uM by LC-MS/MS analysis. The class given is ADME, cell-based. The conditions noted are these: caco-2, 5 µM. The method, boiled down:
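Caco-2 monolayer permeability run in duplicate. Monolayer integrity checked by TEER and Lucifer Yellow fluorescence (ex 485/em 530 nm). Papp measured apical-to-basolateral and basolateral-to-apical by LC-ESI-MS/MS with internal standards. Digoxin, prazosin and propranolol as controls.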

The nature of series [7]: Drug uptake in NSG mouse serum at 20 mg/kg, ip administered as single dose and measured at 1 hr by HPLC-MS/MS analysis. The class given is ADME, organism-based. The conditions noted are these: read-out: Drug uptake. Summed up: (§3)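 NSG mice given a single 20 mg/kg IP dose in Cremophor EL/EtOH (1:1, 4% final volume)/sterile saline. Tail-vein blood at 0.5, 1, 2, 4, 8 and 24 h, n = 2. Drug quantified in serum/plasma. Half-life and clearance calculated assuming 100% bioavailability.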

A short description of series [8]: Drug uptake in NSG mouse serum at 20 mg/kg, ip administered as single dose and measured at 0.5 hrs by HPLC-MS/MS analysis. It counts as ADME, organism-based. The conditions noted are these: read-out: Drug uptake. The method, boiled down:
as §3

Series [9] is described as follows: Drug uptake in NSG mouse serum at 20 mg/kg, ip administered as single dose and measured at 2 hrs by HPLC-MS/MS analysis. The class given is ADME, organism-based. The following applies: read-out: Drug uptake. The method, boiled down: as §3
The nature of series [10]: Drug uptake in NSG mouse serum at 20 mg/kg, ip administered as single dose and measured at 8 hrs by HPLC-MS/MS analysis. The class given is ADME, organism-based. The conditions noted are these: read-out: Drug uptake. Summed up:
as §3

A short description of series [11]: Drug uptake in NSG mouse serum at 20 mg/kg, ip administered as single dose and measured at 24 hrs by HPLC-MS/MS analysis. The conditions noted are these: read-out: Drug uptake. The class given is ADME, organism-based. The method, boiled down: as §3
Series [12] can be described thus: Toxicity in NSG mouse assessed as body weight loss at 60 mg/kg, ip administered daily for 4 to 5 days. The class given is organism-based. The conditions noted are these: in vivo. Summed up:
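NSG mice were dosed IP daily across a range of doses for 4–5 days (n = 6). Animals were weighed before and after dosing, and toxicity was scored as percentage body-weight loss.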

A further series concerns Pa03C. Kind of series: Cytotoxicity against human Pa03C cells assessed as reduction in tumor spheroid area after 72 hrs by Alamar Blue assay. It counts as functional, cell-based. Summed up:
(§4)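 3D spheroids of patient-derived PDAC cells (tomato red) alone or with CAF19 cells, plus CAF cultures. Imaging read-outs: area is the μ2 of objects above a tomato red intensity threshold; intensity is summed red or green pixel fluorescence after background removal. n = 3–5.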

In a further series the test system is Panc1005. Kind of series: Cytotoxicity against human Panc 10.05 cells assessed as reduction in tumor spheroid area after 72 hrs in presence of human CAF19 cells by Alamar Blue assay. The class given is functional, cell-based. The following applies: Panc1005, 72 h. Summed up:
as §4

The target of series [13] is Signal transducer and activator of transcription 3 (Homo sapiens) (UniProt P40763). As to the kind of experiment: Inhibition of STAT3 phosphorylation at Y705 residue in human BTSC 143EF cells at 1 to 10 uM after 24 hrs by Western blot method. It counts as cell-based. The method, boiled down: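 BTSCs dissociated to single cells and treated with drug or DMSO. Lysed in RIPA buffer with protease inhibitors. 20 μg lysate run on SDS-PAGE and transferred to nitrocellulose. Blocked in 5% milk, primary antibody overnight at 4 °C, then HRP secondary for 1 h.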
For orientation: A western blot detects proteins with antibodies after separation by electrophoresis.

The nature of series [14]: Drug recovery in CD1 mouse plasma after 6 hrs by LC-ESI MS analysis. The class given is ADME, cell-free. The conditions noted are these: read-out: Drug recovery.
Series [15] can be described thus: Tmax in NSG mouse at 20 mg/kg, ip administered as single dose by HPLC-MS/MS analysis. It counts as ADME, organism-based. The conditions noted are these: in vivo. The method, boiled down:
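NSG mice received a single 20 mg/kg IP injection in Cremophor EL/EtOH (1:1, 4% final volume)/sterile saline. Tail-vein blood was taken at 0.5, 1, 2, 4, 8 and 24 h, and compound was quantified in plasma (n = 2).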

Series [16] can be described thus: Toxicity in NSG mouse at 10 to 40 mg/kg, ip assessed as induction of body weight loss administered daily for 5 days by HPLC-MS/MS analysis. The conditions noted are these: in vivo, 120 h. The class given is organism-based. Summed up: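 NSG mice were given 10 or 40 mg/kg IP once daily for 5 days (n = 6). Blood was drawn 5 h after the last injection for compound measurement. Toxicity was judged by percentage weight loss versus vehicle-treated mice.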

For the next series, the system named is Mus musculus. As to the kind of experiment: Antitumor activity against mouse KPC cells allografted in […] C57BI/6 mouse assessed as mean survival time at 50 mg/kg, ip administered daily for 5 days per week for 1 month starting on day 7 post implantation (reference value: 29.5 days). It counts as functional, organism-based.

Sequence of Histone deacetylase 1 (Homo sapiens) (Q13547 whole entry): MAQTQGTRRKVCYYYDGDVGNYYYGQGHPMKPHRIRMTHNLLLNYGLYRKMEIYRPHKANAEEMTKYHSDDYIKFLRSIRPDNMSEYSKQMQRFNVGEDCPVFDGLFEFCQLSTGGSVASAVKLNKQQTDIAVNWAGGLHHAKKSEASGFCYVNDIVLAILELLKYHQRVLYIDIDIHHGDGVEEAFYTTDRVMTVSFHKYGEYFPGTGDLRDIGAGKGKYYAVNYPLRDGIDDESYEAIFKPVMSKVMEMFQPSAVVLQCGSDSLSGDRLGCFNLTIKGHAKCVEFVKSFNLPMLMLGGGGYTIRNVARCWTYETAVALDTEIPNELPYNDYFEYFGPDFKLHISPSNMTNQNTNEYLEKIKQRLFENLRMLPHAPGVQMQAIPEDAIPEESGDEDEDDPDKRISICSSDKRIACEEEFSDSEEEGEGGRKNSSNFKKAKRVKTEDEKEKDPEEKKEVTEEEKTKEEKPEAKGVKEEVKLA
Sequence of Signal transducer and activator of transcription 3 (Homo sapiens) (P40763 whole entry): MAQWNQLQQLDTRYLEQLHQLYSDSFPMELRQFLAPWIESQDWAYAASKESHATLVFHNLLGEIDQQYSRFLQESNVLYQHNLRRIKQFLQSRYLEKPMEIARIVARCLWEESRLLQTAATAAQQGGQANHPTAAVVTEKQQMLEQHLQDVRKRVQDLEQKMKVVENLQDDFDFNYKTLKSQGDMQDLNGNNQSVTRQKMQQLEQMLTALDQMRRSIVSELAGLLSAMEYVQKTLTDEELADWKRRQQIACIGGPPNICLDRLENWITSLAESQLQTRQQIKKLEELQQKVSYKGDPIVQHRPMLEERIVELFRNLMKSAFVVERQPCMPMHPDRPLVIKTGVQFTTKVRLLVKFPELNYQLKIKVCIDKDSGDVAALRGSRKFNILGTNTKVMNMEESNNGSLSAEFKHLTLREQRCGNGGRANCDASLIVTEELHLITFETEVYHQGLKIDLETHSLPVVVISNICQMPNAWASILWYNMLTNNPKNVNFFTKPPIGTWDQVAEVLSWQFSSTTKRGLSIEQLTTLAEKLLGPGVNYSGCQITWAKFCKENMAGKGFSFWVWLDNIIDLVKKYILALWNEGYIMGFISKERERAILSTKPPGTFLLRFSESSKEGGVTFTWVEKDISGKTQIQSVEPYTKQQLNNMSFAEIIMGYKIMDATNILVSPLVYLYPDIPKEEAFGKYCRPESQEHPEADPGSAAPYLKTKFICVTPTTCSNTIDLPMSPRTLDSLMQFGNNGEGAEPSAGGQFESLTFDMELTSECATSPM
Sequence of Histone deacetylase 3 (O15379 whole entry): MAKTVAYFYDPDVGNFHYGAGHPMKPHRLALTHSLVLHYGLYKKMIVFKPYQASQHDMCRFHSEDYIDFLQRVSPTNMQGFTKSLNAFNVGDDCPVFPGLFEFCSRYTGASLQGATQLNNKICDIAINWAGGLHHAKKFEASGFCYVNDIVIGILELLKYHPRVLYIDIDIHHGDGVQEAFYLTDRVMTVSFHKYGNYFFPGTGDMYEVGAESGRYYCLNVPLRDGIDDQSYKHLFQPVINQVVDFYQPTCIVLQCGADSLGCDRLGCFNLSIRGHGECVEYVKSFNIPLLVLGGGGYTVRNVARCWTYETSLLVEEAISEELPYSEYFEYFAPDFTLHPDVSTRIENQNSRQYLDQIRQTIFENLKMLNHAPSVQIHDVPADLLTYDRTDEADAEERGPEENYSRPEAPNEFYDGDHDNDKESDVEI
Sequence of Histone deacetylase 11 (Homo sapiens) (Q96DB2 whole entry): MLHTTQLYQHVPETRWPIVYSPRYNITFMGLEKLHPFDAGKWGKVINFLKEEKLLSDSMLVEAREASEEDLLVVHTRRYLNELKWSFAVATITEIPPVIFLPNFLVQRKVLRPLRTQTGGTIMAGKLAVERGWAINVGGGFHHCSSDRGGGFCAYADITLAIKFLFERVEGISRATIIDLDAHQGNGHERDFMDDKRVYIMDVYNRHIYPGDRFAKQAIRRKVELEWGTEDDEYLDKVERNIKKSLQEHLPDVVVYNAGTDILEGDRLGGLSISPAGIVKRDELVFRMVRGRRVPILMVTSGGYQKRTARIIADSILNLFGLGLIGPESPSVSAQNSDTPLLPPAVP

For the compound `CC(C)(C)c1ccc(CN(C(=O)CN(Cc2c(F)c(F)c(F)c(F)c2F)S(=O)(=O)c2ccc(F)cc2)c2ccc(C(=O)NO)cc2)cc1`, the inhibition turned out to be 72% in series [1], 98% on Histone deacetylase 3 and 97% in [2]. The result with MOLM-13 and in the series filed under Homo sapiens was Active. Further, the Activity entry in series [3], in [12] and in series [16] was “Non-Toxic” in each case. In series [4], the CLH is 36 µL/min. The compound further returned a t1/2 in series [5] of 38.5 min. For the same compound, the Papp in series [6] is on record as 1.02 ×10⁻⁶ cm/s. For the same compound, the concentration at 1 h in [7] came out at 5400 ng/mL. The concentration at 0.5 h in series [8] was 7450 ng/mL. Further, the concentration at 2 h in series [9] amounted to 5390 ng/mL. The concentration at 8 h in series [10] is 6390 ng/mL. The concentration at 24 h in series [11] stood at 265 ng/mL. The pIC50 with Pa03C is 5.91; with Panc1005, 6.03. Further, in [13], the inhibition result is “inactive”. Besides, the remaining at 6 h in [14] lay in the range of 16 to 20%. In addition, in [15], the Tmax was found to be 30 min. Further, the outcome in the series with Mus musculus was inactive.
